The source of these data is ChEMBL document CHEMBL3758079, “Design, synthesis and biological evaluation of chalconyl blended triazole allied organosilatranes as giardicidal and trichomonacidal agents” (Eur J Med Chem, 2016).

One data set has as its system Giardia intestinalis. As to the kind of experiment: Antiparasitic activity against Giardia lamblia Portland 1 after 48 hrs by MTT assay. The format is functional, organism-based. The following applies: Giardia duodenalis, Portland 1, 48 h. An outline of the steps: (§1)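 Trophozoite cultures grown in 96-well plates at 37 °C for 24 h, then serial two-fold dilutions (0.9-15 μg/cm³) added from DMSO stocks, 0.5% DMSO as 100%-growth control. Incubated 48 h, then MTT 4 h at 37 °C in dark. Dissolved in DMSO, A570 read. IC50 from sigmoid dose-response. Run in duplicate, three independent experiments in triplicate.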
Background: Formazan colour is commonly taken as a measure of viable cells.

A further data set has as its system Trichomonas vaginalis. As to the kind of experiment: Antiparasitic activity against Trichomonas vaginalis 162 after 48 hrs by MTT assay. It counts as functional, organism-based. The following applies: Trichomonas vaginalis, 162, 48 h. Put shortly:
as §1

The nature of data set [1]: Cytotoxicity against human HeLa cells after 18 hrs by MTT assay. It counts as cell-based. Put shortly:
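Cells (5×10^4/well) seeded in RPMI-1640 with 10% FBS, overnight at 37 °C. Compounds added at 100 to 1.56 µM for 18 h at 37 °C. MTT (5 mg/ml in PBS) added for 3-4 h, formazan dissolved in DMSO. CC50 is the concentration giving 50% growth inhibition relative to untreated cells.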

Data set [2] in a line: Cytotoxicity against HEK293 cells after 18 hrs by MTT assay. It counts as cell-based. The following applies: human.
The nature of data set [3]: Selectivity index, ratio of CC50 for human HeLa cells to IC50 for Trichomonas vaginalis 162. The format is functional.
Data set [4] is described as follows: Selectivity index, ratio of CC50 for HEK293 cells to IC50 for Trichomonas vaginalis 162. The format is functional.
The nature of data set [5]: Selectivity index, ratio of CC50 for HEK293 cells to IC50 for Giardia lamblia Portland 1. The format is functional.
Data set [6] is described as follows: Selectivity index, ratio of CC50 for human HeLa cells to IC50 for Giardia lamblia Portland 1. The format is functional.

As a reminder, the IC50 is the concentration needed to halve the response being measured. With `COc1ccccc1/C=C/C(=O)c1cccc(OCc2cn(CCC[Si]34OCCN(CCO3)CCO4)nn2)c1`, the IC50 with Giardia intestinalis was determined as 43.7 µM; with Trichomonas vaginalis, 43.1 µM.
In the same order, the values of `COc1ccc(/C=C/C(=O)c2ccccc2OCc2cn(CCC[Si]34OCCN(CCO3)CCO4)nn2)c(OC)c1` are 35.4 µM and 22.1 µM.
In the same order, the values of `Cc1ccc(/C=C/C(=O)c2ccccc2OCc2cn(CCC[Si]34OCCN(CCO3)CCO4)nn2)cc1` are 48 µM and 50 µM.
In the same order, the values of `O=C(/C=C/c1ccc(Cl)cc1)c1ccc(OCc2cn(CCC[Si]34OCCN(CCO3)CCO4)nn2)cc1` are 33.1 µM and 21.9 µM.
`COc1ccccc1/C=C/C(=O)c1ccccc1OCc1cn(CCC[Si]23OCCN(CCO2)CCO3)nn1` registered an IC50 with Trichomonas vaginalis of 23.8 µM.
The term CC50 denotes the concentration that lowers cell viability or growth by half. Higher therefore signals lower toxicity to the cells. For `COc1ccc(/C=C/C(=O)c2ccccc2OCc2cn(CCC[Si]34OCCN(CCO3)CCO4)nn2)c(OC)c1OC`, the CC50 at 18 h in data set [1] was 232 µM; in data set [2] it was 285 µM. Further, in the data set on Trichomonas vaginalis, the IC50 came to 21.3 µM. The entries for the “Ratio CC50/IC50” value in data set [3] and in data set [4] were 10.92 and 13.39, respectively.
Consider `COc1ccc(/C=C/C(=O)c2ccc(OCc3cn(CCC[Si]45OCCN(CCO4)CCO5)nn3)cc2)cc1`, for which the IC50 was determined as 54.9 µM in the data set with Giardia intestinalis and 21.6 µM with Trichomonas vaginalis.
The matching figures for `O=C(/C=C/c1ccccc1)c1ccc(OCc2cn(CCC[Si]34OCCN(CCO3)CCO4)nn2)cc1`: 59.7 µM and 27.2 µM.
For `COc1ccc(/C=C/C(=O)c2cccc(OCc3cn(CCC[Si]45OCCN(CCO4)CCO5)nn3)c2)c(OC)c1`, the IC50 came out at 43.9 µM in the data set on Giardia intestinalis and 43.8 µM in the data set with Trichomonas vaginalis.
For the molecule `O=C(/C=C/c1ccccc1)c1cccc(OCc2cn(CCC[Si]34OCCN(CCO3)CCO4)nn2)c1`, the results for the IC50 in the data set with Giardia intestinalis and in the data set on Trichomonas vaginalis were 81 µM and 65.6 µM, respectively.
As to `O=C(/C=C/c1ccc(Cl)cc1)c1cccc(OCc2cn(CCC[Si]34OCCN(CCO3)CCO4)nn2)c1`, the IC50 with Giardia intestinalis came to 78.5 µM; in the data set on Trichomonas vaginalis, 55.7 µM.
For the molecule `Cc1ccc(/C=C/C(=O)c2ccc(OCc3cn(CCC[Si]45OCCN(CCO4)CCO5)nn3)cc2)cc1`, the IC50 in the data set with Giardia intestinalis came out at 33.2 µM; in the data set on Trichomonas vaginalis, 24.8 µM. Moreover, the “Ratio CC50/IC50” value came to 5.95 in data set [5], 5.68 in data set [6], 7.61 in data set [3] and 7.97 in data set [4]. The CC50 at 18 h in data set [1] came out at 189 µM; in data set [2], 198 µM.
For the molecule `COc1ccc(/C=C/C(=O)c2ccccc2OCc2cn(CCC[Si]34OCCN(CCO3)CCO4)nn2)cc1`, the values for the IC50 in the data set with Giardia intestinalis and with Trichomonas vaginalis were 32.2 µM and 26.7 µM, respectively.
Turning to `COc1ccc(/C=C/C(=O)c2ccc(OCc3cn(CCC[Si]45OCCN(CCO4)CCO5)nn3)cc2)c(OC)c1OC`, the IC50 in the data set on Giardia intestinalis worked out at 30.2 µM; with Trichomonas vaginalis it was 18.2 µM. In addition, the “Ratio CC50/IC50” value in data set [5] came to 8.94; in data set [6] it was 7.53; in data set [3], 12.46; in data set [4], 14.78. In addition, the CC50 at 18 h in data set [1] was found to be 227 µM; in data set [2] it was 270 µM.
For `COc1ccc(/C=C/C(=O)c2cccc(OCc3cn(CCC[Si]45OCCN(CCO4)CCO5)nn3)c2)c(OC)c1OC`, the IC50 stood at 19.6 µM in the data set on Giardia intestinalis and 42.1 µM with Trichomonas vaginalis. Further, the “Ratio CC50/IC50” value in data set [5] is recorded as 16.74; in data set [6], 17.36; in data set [3], 8.07; in data set [4] it was 7.79. Moreover, the CC50 at 18 h in data set [1] worked out at 340 µM; in data set [2], 328 µM.
Regarding `COc1ccccc1/C=C/C(=O)c1ccc(OCc2cn(CCC[Si]34OCCN(CCO3)CCO4)nn2)cc1`, the IC50 in the data set with Giardia intestinalis stood at 40.9 µM; in the data set on Trichomonas vaginalis, 22.7 µM.
Turning to `COc1ccc(/C=C/C(=O)c2cccc(OCc3cn(CCC[Si]45OCCN(CCO4)CCO5)nn3)c2)cc1`, the CC50 at 18 h in data set [1] was found to be 203 µM; in data set [2] it was 267 µM. The molecule also returned an IC50 in the data set with Trichomonas vaginalis of 30.3 µM. Further, the figures for the “Ratio CC50/IC50” value in data set [3] and in data set [4] were 6.7 and 8.81, respectively.
On to `Cc1ccc(/C=C/C(=O)c2cccc(OCc3cn(CCC[Si]45OCCN(CCO4)CCO5)nn3)c2)cc1`, for which the IC50 in the data set on Giardia intestinalis came to 131 µM; in the data set on Trichomonas vaginalis, 101 µM.
`O=C(/C=C/c1ccc(Cl)cc1)c1ccccc1OCc1cn(CCC[Si]23OCCN(CCO2)CCO3)nn1`: the figures for the IC50 in the data set with Giardia intestinalis and in the data set on Trichomonas vaginalis were 33.9 µM and 22.3 µM, respectively.
As for `O=C(/C=C/c1ccccc1)c1ccccc1OCc1cn(CCC[Si]23OCCN(CCO2)CCO3)nn1`, the IC50 is 28.1 µM with Giardia intestinalis and 23.3 µM in the data set on Trichomonas vaginalis. Besides, the “Ratio CC50/IC50” value in data set [5] came out at 7.41; in data set [6], 8.48; in data set [3], 10.23; in data set [4], 8.94. Further, the CC50 at 18 h in data set [1] came out at 238 µM; in data set [2], 208 µM.
As for `COc1ccc(/C=C/C(=O)c2ccc(OCc3cn(CCC[Si]45OCCN(CCO4)CCO5)nn3)cc2)c(OC)c1`, the results for the half-inhibitory concentration (IC50) in the data set on Giardia intestinalis and with Trichomonas vaginalis were 31.9 µM and 22.9 µM, respectively.
Turning to `Cc1ncc([N+](=O)[O-])n1CCO` [METRONIDAZOLE], the figures for the IC50 in the data set on Giardia intestinalis and in the data set with Trichomonas vaginalis were 62.5 µM and 55.9 µM, respectively.
